# B1: Osa-1-4 twister ribozyme (parent)
# chain: CCGCCUAACACUGCCAAUGCCGGUCCCAAGCCCGGAUAAAAGUGGAGGGGGCGG
# Variants of: B1
# Experiment: self-cleavage, relative activity (ratio to wild type); higher = more cleavage; co-transcriptional
# Method in brief: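 For each read, cleavage status was taken from whether upstream sequence was present. The reads came from an Oryza sativa twister ribozyme of 54 nucleotides, whose DNA template was synthesised with 97 % wild-type base and 1 % of each other base at the 48 positions downstream of the cleavage site. The template was transcribed in vitro at 37 °C for 2 h with co-transcriptional self-cleavage, and the RNA was reverse-transcribed using a template-switching oligonucleotide, PCR-amplified and deep-sequenced. Relative activity is the fraction cleaved normalised to wild type.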
row,Variant,self-cleavage
1,C20G G47C,0.04
2,C20G G47A,0.05
3,C20G G47U,0.03
4,C20G U12G,0.04
5,C20G U12A,0.09
6,C20G U12C,0.07
7,C20G G22C,0.05
8,C20G G22A,0.08
9,C20G G22U,0.09
10,C20A U43G,0.71
11,C20A U43A,0.77
12,C20A U43C,0.58
13,C21A G53A,0.19
14,C21A G53U,0.11
15,C21A G53C,0.06
16,C21A G51U,0.25
17,C21A G51C,0.07
18,C21A G51A,0.31
19,C20G,0.2
20,C20U,0.97
21,C20U U37G,1.04
22,C20U U37C,1.02
23,C20U U37A,0.96
24,C20G G35C,0.28

row,Variant,self-cleavage
1,C20G G35U,0.27
2,C20G G35A,0.27
3,C21A C31A,0.04
4,C21A C31G,0.07
5,C21A C31U,0.21
6,C20G U37C,0.19
7,C20G U37A,0.2
8,C20G U37G,0.19
9,C20A U18C,0.83
10,C20A U18A,0.6
11,C20A U18G,0.67
12,C21A C27A,0.08
13,C21A C27G,0.04
14,C21A C27U,0.08
15,C20U G45A,0.35
16,C20U G45U,0.14
17,C20U G45C,0.06
18,C20G U18A,0.13
19,C20G U18G,0.09
20,C20G U18C,0.2
21,C21A G44A,0.38
22,C21A G44U,0.21
23,C21A G44C,0.24
24,C20G C25A,0.06

row,Variant,self-cleavage
1,C20G C25G,0.06
2,C20G C25U,0.21
3,C20A G45A,0.45
4,C20A G45C,0.05
5,C20A G45U,0.13
6,C21A U12A,0.18
7,C21A U12C,0.14
8,C21A U12G,0.12
9,C21A C9G,0.11
10,C21A C9A,0.07
11,C21A C9U,0.1
12,C20G G48C,0.04
13,C20G G48U,0.03
14,C20G G48A,0.03
15,C21A U37C,0.78
16,C21A U37G,0.94
17,C21A U37A,0.92
18,C20U C52U,0.96
19,C20U C52A,0.9
20,C20U C52G,0.89
21,C20G G19C,0.17
22,C20G G19U,0.37
23,C20G G19A,0.41
24,C20G C26G,0.1

row,Variant,self-cleavage
1,C20G C26U,0.2
2,C20G C26A,0.03
3,C20G G45A,0.04
4,C20G G45C,0.03
5,C20G G45U,0.02
6,C21A G50A,0.85
7,C21A G50C,0.24
8,C21A G50U,0.52
9,C20U U12A,0.83
10,C20U U12C,0.49
11,C20U U12G,0.46
12,C20G C32G,0.06
13,C20G C32U,0.03
14,C20G C32A,0.03
15,C20U G47U,0.29
16,C20U G47A,0.28
17,C20U G47C,0.15
18,C20G G51A,0.09
19,C20G G51U,0.06
20,C20G G51C,0.03
21,C21G C9A,0.04
22,C21G C9G,0.07
23,C21G C9U,0.04
24,C20U G48U,0.1

row,Variant,self-cleavage
1,C20U G48A,0.1
2,C20U G48C,0.1
3,C20G G49U,0.04
4,C20G G49C,0.03
5,C20G G49A,0.05
6,C21A G47C,0.05
7,C21A G47A,0.07
8,C21A G47U,0.07
9,C21A C52U,0.86
10,C21A C52A,0.31
11,C21A C52G,0.54
12,C20G G53U,0.04
13,C20G G53A,0.06
14,C20G G53C,0.03
15,C20A U37C,0.88
16,C20A U37A,0.83
17,C20A U37G,0.89
18,C20G U24C,0.11
19,C20G U24A,0.07
20,C20G U24G,0.05
21,C20G G54U,0.12
22,C20G G54C,0.07
23,C20G G54A,0.06
24,C20U U24A,0.44

row,Variant,self-cleavage
1,C20U U24C,0.38
2,C20U U24G,0.08
3,C20U G30U,0.04
4,C20U G30A,0.05
5,C20U G30C,0.06
6,C21A G30A,0.03
7,C21A G30C,0.04
8,C21A G30U,0.04
9,C20U U43A,0.84
10,C20U U43C,0.49
11,C20U U43G,0.68
12,C21A U24C,0.06
13,C21A U24A,0.07
14,C21A U24G,0.06
15,C20U G19C,0.18
16,C20U G19A,0.9
17,C20U G19U,0.65
18,C21A G13C,0.03
19,C21A G13A,0.07
20,C21A G13U,0.04
21,C20U G22A,0.6
22,C20U G22U,0.5
23,C20U G22C,0.06
24,C20U U18A,0.86

row,Variant,self-cleavage
1,C20U U18C,0.87
2,C20U U18G,0.82
3,C20A G47C,0.13
4,C20A G47U,0.32
5,C20A G47A,0.36
6,C21A U43A,0.09
7,C21A U43C,0.11
8,C21A U43G,0.1
9,C20U C9G,0.73
10,C20U C9A,0.38
11,C20U C9U,0.68
12,C21A G45U,0.05
13,C21A G45A,0.05
14,C21A G45C,0.05
15,C20A G44C,0.76
16,C20A G44U,0.78
17,C20A G44A,0.75
18,C20A U24G,0.06
19,C20A U24C,0.17
20,C20A U24A,0.37
21,C20A G53C,0.1
22,C20A G53A,0.67
23,C20A G53U,0.42
